According to ChEMBL document CHEMBL3045113, “Inhibition of plant-pathogenic bacteria by short synthetic cecropin A-melittin hybrid peptides” (Appl Environ Microbiol, 2006):
In brackets after ≈: the same amount, converted by molar mass. Activity calls are given as the source filed them. The calls are words filed in the database; no cut-off is given here. *1 amine or outer side, *2 acyl side, *3 side chain or, on linkers, in order; H or OH if unused. Where a SMILES comes first, the peptide text is derived from it. [ ]: non-standard residue; d: D form. The star is where a group is joined. X1 = O=C([C@H](Cc1c[nH]c2ccccc12)N(Cc1ccccc1)[*:1])[*:2]; Palmitoyl = CCCCCCCCCCCCCCCC(=O)*; Tos = Cc1ccc(S(=O)(=O)*)cc1; Bz = O=C(c1ccccc1)*

Key:
[1] = test system: Xanthomonas vesicatoria; experiment: Antibacterial activity against Xanthomonas vesicatoria 2133-2 after 48 hr by broth dilution method; type: functional; conditions: 2133-2, 48 h
Procedure, shortened: (§1)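 Broth microdilution in tryptic soy broth with bacteria from a 10⁸ CFU/ml suspension. Final peptide levels were 750 down to 25 μM, or 250 to 3.12 μM for cecropin A. Plates were held at 25°C with OD600 read hourly for 48 h, in duplicate wells, and the run was repeated twice. MIC is the lowest concentration with no growth at 48 h.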

[2] = test system: Pseudomonas syringae pv. syringae; experiment: Antibacterial activity against Pseudomonas syringae pv. syringae EPS94 after 48 hr by broth dilution method; type: functional; conditions: EPS94, 48 h; procedure, shortened: as §1
[3] = Stability of the compound in tris buffer at pH 7.6 at 50 ug/ml after 45 min by HPLC method in presence of proteinase K; conditions: pH 7.6, 0.75 h
[4] = test system: Xanthomonas vesicatoria; experiment: Bactericidal activity against Xanthomonas vesicatoria 2133-2 assessed as decrease in survival at 5 uM after 48 hr; type: functional, organism-based
Procedure, shortened: (§2)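 LB broth cultures at 4 × 10⁶ CFU/ml were exposed to 5 μM peptide. Samples taken every 30 min over 3 h were diluted 10-fold and plated on LB agar. Colonies were counted after 48 h at 25°C, and survival is expressed as % of the starting count.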

[5] = test system: Erwinia amylovora; experiment: Antibacterial activity against Erwinia amylovora PMV6076 assessed as growth inhibition after 48 hr; type: functional; conditions: PMV6076, 48 h, read-out: ED50 (the source's name)
Procedure, shortened: (§3)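 Growth was read as OD600 every hour for 48 h at 25°C in tryptic soy broth across a peptide dilution series, in duplicate, repeated twice. Growth is the area under the curve, and inhibition is given as % of the water control. ED50 comes from a probit-dose model fitted by nonlinear least squares.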

[6] = test system: Xanthomonas vesicatoria; experiment: Antibacterial activity against Xanthomonas vesicatoria 2133-2 assessed as growth inhibition after 48 hr; type: functional; conditions: 2133-2, 48 h, read-out: ED50 (the source's name); procedure, shortened: as §3
[7] = Hemolytic activity against Homo sapiens (human) RBC assessed as hemoglobin release after 1 hr; type: ADME, cell-based, Erythrocyte; conditions: red blood cells, read-out: HD50
Procedure, shortened: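 Fresh EDTA-anticoagulated human blood was washed in Tris buffer (10 mM Tris, 150 mM NaCl, pH 7.2) and used as a 5% suspension. Equal volumes of cells and peptide at 800 to 12.5 μM were shaken for 1 h at 37°C, then centrifuged. Supernatant A540 was taken relative to buffer and a melittin full-lysis control. HD50 was derived by probit fit.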

[8] = test system: Pseudomonas syringae pv. syringae; experiment: Antibacterial activity against Pseudomonas syringae pv. syringae EPS94 assessed as growth inhibition after 48 hr; type: functional; conditions: EPS94, 48 h, read-out: ED50 (the source's name); procedure, shortened: as §3
[9] = test system: Erwinia amylovora; experiment: Antibacterial activity against Erwinia amylovora PMV6076 after 48 hr by broth dilution method; type: functional; conditions: PMV6076, 48 h; procedure, shortened: as §1
[10] = test system: Erwinia amylovora; experiment: Bactericidal activity against Erwinia amylovora PMV6076 assessed as decrease in survival at 5 uM after 48 hr; type: functional, organism-based; procedure, shortened: as §2
[11] = test system: Pseudomonas syringae pv. syringae; experiment: Bactericidal activity against Pseudomonas syringae pv. syringae EPS94 assessed as decrease in survival at 5 uM after 48 hr; type: functional, organism-based; procedure, shortened: as §2
[12] = test system: Pseudomonas syringae pv. syringae; experiment: Antibacterial activity against Pseudomonas syringae pv. syringae EPS94 at 25 to 750 uM after 48 hr by broth dilution method; type: functional, organism-based; procedure, shortened: as §1
[13] = test system: Xanthomonas vesicatoria; experiment: Antibacterial activity against Xanthomonas vesicatoria 2133-2 at 25 to 750 uM after 48 hr by broth dilution method; type: functional, organism-based; procedure, shortened: as §1
[14] = test system: Erwinia amylovora; experiment: Antibacterial activity against Erwinia amylovora PMV6076 at 25 to 750 uM after 48 hr by broth dilution method; type: functional, organism-based; procedure, shortened: as §1
[15] = test system: Xanthomonas vesicatoria; experiment: Bactericidal activity against Xanthomonas vesicatoria 2133-2 assessed as decrease in survival at 5 uM after 90 min; type: functional, organism-based; procedure, shortened: as §2

Molecule | MIC [1] [µM] | MIC [2] [µM] | Stability [3] | MIC [9] [µM] | Activity [4] | EC50 [5] [µM] | EC50 [6] [µM] | HC50 at 1 h [7] [µM] | EC50 [8] [µM] | Activity [10] | Activity [11] | Activity [12] | Activity [13] | Activity [14] | Activity [15]
H-WKLFKKILKVL-NH2 | 7 | 7 | Unstable | 7 | Active | 5.5 | 3.6 | 104 | 5.5 | Active | Active |  |  |  | 
H-LKLFKKILKVL-NH2 | 10 | 5 | Unstable | 5 | Active | 4.3 | 4.1 | 190 | 3.2 | Active | Active |  |  |  | 
H-WKLFKKILKKL-NH2 |  |  |  |  |  |  |  |  |  |  |  | inactive | inactive | inactive | 
H-YKLFKKILKVL-NH2 |  |  |  |  |  |  |  |  |  |  |  | inactive | inactive | inactive | 
CC[C@H](C)[C@H](NC(=O)[C@H](CCCCN)NC(=O)[C@H](CCCCN)NC(=O)[C@H](Cc1ccccc1)NC(=O)[C@H](CC(C)C)NC(=O)[C@H](CCCCN)NC(=O)[C@@H](N)CCCCN)C(=O)N[C@@H](CC(C)C)C(=O)N[C@@H](CCCCN)C(=O)N[C@@H](CCCCN)C(=O)N[C@@H](CC(C)C)C(N)=O |  |  |  |  |  |  |  |  |  |  |  | inactive | inactive | inactive | 
H-FKLFKKILKVL-NH2 |  |  |  |  |  |  |  |  |  |  |  | inactive | inactive | inactive | 
CC[C@H](C)[C@H](NC(=O)[C@H](CCCCN)NC(=O)[C@H](CCCCN)NC(=O)[C@H](Cc1ccccc1)NC(=O)[C@H](CC(C)C)NC(=O)[C@H](CCCCN)NC(=O)[C@@H](N)CCCCN)C(=O)N[C@@H](CC(C)C)C(=O)N[C@@H](CCCCN)C(=O)N[C@H](C(=O)N[C@@H](CC(C)C)C(N)=O)C(C)C [KKLFKKILKVL-NH2] | 12 (≈ 16.3 µg/mL) | 2 (≈ 2.71 µg/mL) | Unstable | 5 (≈ 6.78 µg/mL) | Active | 4.3 | 7.3 | 334 | 1.6 | Active | Active |  |  |  | 
CC[C@H](C)[C@H](NC(=O)[C@H](CCCCN)NC(=O)[C@H](CCCCN)NC(=O)[C@H](Cc1ccccc1)NC(=O)[C@H](CC(C)C)NC(=O)[C@H](CCCCN)NC(=O)[C@H](Cc1c[nH]c2ccccc12)NCc1ccccc1)C(=O)N[C@@H](CC(C)C)C(=O)N[C@@H](CCCCN)C(=O)N[C@H](C(=O)N[C@@H](CC(C)C)C(N)=O)C(C)C (H-[X1]KLFKKILKVL-NH2) | 2 (≈ 3.01 µg/mL) | 5 (≈ 7.53 µg/mL) |  | 7 (≈ 10.5 µg/mL) | Active | 5 | 2.5 | 30 | 3.8 | inactive | Active |  |  |  | 
CCCCCCCCCCCCCCCC(=O)N[C@@H](Cc1c[nH]c2ccccc12)C(=O)N[C@@H](CCCCN)C(=O)N[C@@H](CC(C)C)C(=O)N[C@@H](Cc1ccccc1)C(=O)N[C@@H](CCCCN)C(=O)N[C@@H](CCCCN)C(=O)N[C@H](C(=O)N[C@@H](CC(C)C)C(=O)N[C@@H](CCCCN)C(=O)N[C@H](C(=O)N[C@@H](CC(C)C)C(N)=O)C(C)C)[C@@H](C)CC (Palmitoyl-WKLFKKILKVL-NH2) | 25 (≈ 41.3 µg/mL) | 50 (≈ 82.7 µg/mL) |  | 50 (≈ 82.7 µg/mL) |  | 60 | 14.7 | 6 | 56.8 |  |  |  |  |  | 

The next lines start with results.

MIC [1] [µM] | MIC [2] [µM] | Stability [3] | MIC [9] [µM] | Molecule | Activity [4] | EC50 [5] [µM] | EC50 [6] [µM] | HC50 at 1 h [7] [µM] | EC50 [8] [µM] | Activity [10] | Activity [11] | Activity [12] | Activity [13] | Activity [14] | Activity [15]
2 | 7 | Unstable | 10 | Ac-WKLFKKILKVL-NH2 |  | 9 | 2 | 17 | 4.3 |  |  |  |  |  | 
< 2 | 5 |  | 5 | H-WKLFKKILKWL-NH2 |  | 3 |  | 26 | 2.5 |  |  |  |  |  | 
< 2 | 5 |  | 5 | H-WKLFKKILKFL-NH2 |  | 1.3 |  | 32 | 1.9 |  |  |  |  |  | 
2 (≈ 2.96 µg/mL) | 2 (≈ 2.96 µg/mL) |  | 2 (≈ 2.96 µg/mL) | CC[C@H](C)[C@H](NC(=O)[C@H](CCCCN)NC(=O)[C@H](CCCCN)NC(=O)[C@H](Cc1ccccc1)NC(=O)[C@H](CC(C)C)NC(=O)[C@H](CCCCN)NC(=O)[C@@H](N)Cc1c[nH]c2ccccc12)C(=O)N[C@@H](CC(C)C)C(=O)N[C@@H](CCCCN)C(=O)N[C@@H](Cc1ccc(O)cc1)C(=O)N[C@@H](CC(C)C)C(N)=O |  | 3.2 | 2.3 | 42 | 2.7 |  |  |  |  |  | 
< 2 | 15 (≈ 22.8 µg/mL) | Unstable | 15 (≈ 22.8 µg/mL) | CC[C@H](C)[C@H](NC(=O)[C@H](CCCCN)NC(=O)[C@H](CCCCN)NC(=O)[C@H](Cc1ccccc1)NC(=O)[C@H](CC(C)C)NC(=O)[C@H](CCCCN)NC(=O)[C@H](Cc1c[nH]c2ccccc12)NC(=O)c1ccccc1)C(=O)N[C@@H](CC(C)C)C(=O)N[C@@H](CCCCN)C(=O)N[C@H](C(=O)N[C@@H](CC(C)C)C(N)=O)C(C)C (Bz-WKLFKKILKVL-NH2) |  | 15.1 |  | 11 | 9.5 |  |  |  |  |  | 
< 2 | 12 (≈ 18.8 µg/mL) |  | 12 (≈ 18.8 µg/mL) | CC[C@H](C)[C@H](NC(=O)[C@H](CCCCN)NC(=O)[C@H](CCCCN)NC(=O)[C@H](Cc1ccccc1)NC(=O)[C@H](CC(C)C)NC(=O)[C@H](CCCCN)NC(=O)[C@H](Cc1c[nH]c2ccccc12)NS(=O)(=O)c1ccc(C)cc1)C(=O)N[C@@H](CC(C)C)C(=O)N[C@@H](CCCCN)C(=O)N[C@H](C(=O)N[C@@H](CC(C)C)C(N)=O)C(C)C (Tos-WKLFKKILKVL-NH2) |  | 11.2 |  | 10 | 6.9 |  |  |  |  |  | 
2 (≈ 2.81 µg/mL) | 2 (≈ 2.81 µg/mL) | Stable | 2 (≈ 2.81 µg/mL) | CC[C@H](C)[C@H](NC(=O)[C@H](CCCCN)NC(=O)[C@H](CCCCN)NC(=O)[C@H](Cc1ccccc1)NC(=O)[C@H](CC(C)C)NC(=O)[C@H](CCCCN)NC(=O)[C@@H](N)CCCCN)C(=O)N[C@@H](CC(C)C)C(=O)N[C@@H](CCCCN)C(=O)N[C@@H](Cc1ccccc1)C(=O)N[C@@H](CC(C)C)C(N)=O [KKLFKKILKFL-NH2] |  | 2.5 | 1.9 | 203 | 2.1 | Active | Active |  |  |  | Active
